Source: ChEMBL document CHEMBL1142155, “Human beta-defensins kill Candida albicans in an energy-dependent and salt-sensitive manner without causing membrane disruption” (2007)
The source made the active and inactive calls. The calls are words filed in the database; no cut-off is given here.

What was measured:
Candida albicans [1] = assay: Induction of ATP efflux in Candida albicans CAF4-2 at 31 uM in presence of 1 mM sodium azide; type: functional, organism-based
Outline: (§1)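 10⁴ C. albicans cells given 31 μM Hst 5 or 1 μM hBD-3, with or without 2 h pretreatment in 1 mM NaN₃. Extracellular ATP read by luminometry at 0, 5, 15, 30, 45 and 60 min. Values come from per-experiment ATP standard curves, as pmol ATP per 10⁴ cells.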

Candida albicans [2] = assay: Induction of ATP efflux in Candida albicans CAF4-2 at 31 uM; type: functional, organism-based; outline: as §1
Candida albicans [3] = assay: Induction of membrane permeabilization in Candida albicans assessed as calcein release at 32 uM after 90 min; type: functional
Outline: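 Early-stationary yeast washed in 10 mM NaPB, loaded at 10⁷/ml with 5 μM (final) calcein-AM for 2 h at room temperature, then washed four times; 10⁶ cells given 0.8 μM hBD-3 or 32 μM Hst 5. Fluorescence (ex 485/em 530 nm) read every 5 min for 90 min. Percent release = (I_r − I_bkg)/(I_int − I_bkg) × 100, where I_int comes from boiling 10 min. Mean ± SD of three experiments.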

Nakaseomyces glabratus [4] = assay: Fungicidal activity against Candida glabrata 931010 at 31 uM; type: functional
Nakaseomyces glabratus [5] = assay: Fungicidal activity against Candida glabrata 932474 at 31 uM; type: functional
Candida albicans [6] = assay: Fungicidal activity against Candida albicans CAF4-2 at 31 uM; type: functional
Candida albicans [7] = assay: Antimicrobial activity against Candida albicans at 1.0 uM in presence of 20 mM NaPB; type: functional
Outline: (§2)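 YNB-grown yeast washed twice and resuspended at 10⁶ cells/ml in 10, 20, 50 or 100 mM sodium phosphate buffer, pH 7.4; peptide 0.2 to 1.0 μM for 1 h at 30°C. Diluted aliquots of 500 cells plated on YNB agar, 48 h at room temperature. Loss of viability = [1 − (treated colonies/buffer-only colonies)] × 100; at least three independent experiments.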

Candida albicans [8] = assay: Antimicrobial activity against Candida albicans at 1.0 uM in presence of 10 mM NaPB; type: functional; outline: as §2
Candida albicans [9] = assay: Antimicrobial activity against Candida albicans at 1.0 uM in presence of 50 mM NaPB; type: functional; outline: as §2
Candida albicans [10] = assay: Cell death in Candida albicans CAF4-2 at <= 0.6 uM in the presence of 1 mM NaN3 relative to control; type: functional
Nakaseomyces glabratus [11] = assay: Fungicidal activity against Candida glabrata 931010 at 0.8 uM; type: functional
Nakaseomyces glabratus [12] = assay: Fungicidal activity against Candida glabrata 932474 at 0.8 uM; type: functional
Candida albicans [13] = assay: Fungicidal activity against Candida albicans CAF4-2 at 0.8 uM; type: functional
Candida albicans [14] = assay: Cell death in Candida albicans CAF4-2 at >= 0.8 uM in presence of 1 mM NaN3 relative to control
Candida albicans [15] = assay: Antimicrobial activity against Candida albicans at 11.6 uM in presence of 10 mM NaPB; type: functional
Outline: (§3)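 YNB-grown C. albicans (CAF4-2) washed and resuspended at 10⁶ cells/ml in 10, 20, 50 or 100 mM sodium phosphate buffer pH 7.4; peptide 2.9 to 11.6 μM, 1 h at 30°C; 500-cell aliquots plated on YNB agar, 48 h room temperature; loss of viability = [1 − (treated/buffer-only colonies)] × 100; at least three independent experiments, mean ± SD.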

Candida albicans [16] = assay: Antimicrobial activity against Candida albicans at 11.6 uM in presence of 20 mM NaPB; type: functional; outline: as §3
Candida albicans [17] = assay: Antimicrobial activity against Candida albicans at 11.6 uM in presence of 50 mM NaPB; type: functional; outline: as §3
Candida albicans [18] = assay: Antimicrobial activity against Candida albicans at 11.6 uM in presence of 100 mM NaPB; type: functional; outline: as §3
Candida albicans [19] = assay: Survival of Candida albicans at 11.6 uM in presence of 0.5 mM CaCl2; type: functional
Outline: (§4)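 Cells at 10⁶/ml in 10 mM sodium phosphate pH 7.4 supplemented with 0.5, 1, 5 or 25 mM CaCl₂, MgCl₂, NaCl or KCl; hBD-2 11.6 μM for 1 h at 30°C; colonies counted on YNB agar after 48 h at room temperature; survival relative to buffer-only cells; at least three independent experiments, mean ± SD.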

Candida albicans [20] = assay: Survival of Candida albicans at 11.6 uM in presence of 0.5 mM MgCl2; type: functional; outline: as §4
Candida albicans [21] = assay: Survival of Candida albicans at 11.6 uM in presence of 5 mM CaCl2; type: functional; outline: as §4
Candida albicans [22] = assay: Survival of Candida albicans at 11.6 uM in presence of 5 mM MgCl2; type: functional; outline: as §4
Candida albicans [23] = assay: Survival of Candida albicans at 11.6 uM in presence of 0.5 mM NaCl; type: functional; outline: as §4
Candida albicans [24] = assay: Survival of Candida albicans at 11.6 uM in presence of 0.5 mM KCl; type: functional; outline: as §4
Candida albicans [25] = assay: Cell death in Candida albicans CAF4-2 in presence of 1 mM NaN3 relative to control; type: functional
Nakaseomyces glabratus [26] = assay: Fungicidal activity against Candida glabrata 931010 at 11.6 uM; type: functional
Outline: (§5)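 C. albicans CAF4-2 and C. glabrata 931010 or 932474 at 10⁶/ml in 10 mM sodium phosphate pH 7.4, exposed to one peptide concentration (Hst 5 31 μM, hBD-2 11.6 μM, hBD-3 0.8 μM); 500-cell aliquots plated on YNB agar for 48 h at room temperature; loss of viability versus buffer-only control; triplicate.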

Nakaseomyces glabratus [27] = assay: Fungicidal activity against Candida glabrata 932474 at 11.6 uM; type: functional; outline: as §5
Candida albicans [28] = assay: Fungicidal activity against Candida albicans CAF4-2 at 11.6 uM; type: functional; outline: as §5
Candida albicans [29] = assay: Induction of ATP efflux in Candida albicans CAF4-2 at 11.6 uM; type: functional, organism-based
Outline: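 C. albicans CAF4-2 (10⁴ cells) mixed with peptide (Hst 5 31 μM, hBD-2 11.6 μM, hBD-3 1 μM), some cells pretreated 2 h with 1 mM NaN₃; extracellular ATP read by luminometry at 0, 5, 15, 30, 45 and 60 min; quantified against per-experiment ATP standard curves as pmol ATP per 10⁴ cells.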

Candida albicans [30] = assay: Induction of membrane permeabilization in Candida albicans assessed as calcein release at 11.6 uM after 90 min; type: functional
Outline: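 Early-stationary C. albicans loaded with 5 μM (final) calcein-AM, 2 h room temperature, washed four times; 10⁶ cells with peptide, fluorescence (ex 485/em 530 nm) read every 5 min for 90 min; 100% from boiled cells (10 min), background from untreated cells; % release = (I_r − I_bkg)/(I_int − I_bkg) × 100; three independent experiments, mean ± SD.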

C[C@H](NC(=O)[C@H](Cc1cnc[nH]1)NC(=O)[C@H](CO)NC(=O)[C@@H](N)CC(=O)O)C(=O)N[C@@H](CCCCN)C(=O)N[C@@H](CCCNC(=N)N)C(=O)N[C@@H](Cc1cnc[nH]1)C(=O)N[C@@H](Cc1cnc[nH]1)C(=O)NCC(=O)N[C@@H](Cc1ccc(O)cc1)C(=O)N[C@@H](CCCCN)C(=O)N[C@@H](CCCNC(=N)N)C(=O)N[C@@H](CCCCN)C(=O)N[C@@H](Cc1ccccc1)C(=O)N[C@@H](Cc1cnc[nH]1)C(=O)N[C@@H](CCC(=O)O)C(=O)N[C@@H](CCCCN)C(=O)N[C@@H](Cc1cnc[nH]1)C(=O)N[C@@H](Cc1cnc[nH]1)C(=O)N[C@@H](CO)C(=O)N[C@@H](Cc1cnc[nH]1)C(=O)N[C@@H](CCCNC(=N)N)C(=O)NCC(=O)N[C@@H](Cc1ccc(O)cc1)C(=O)O [HISTATIN 5]
Activity (Candida albicans [1]): inactive | Activity (Candida albicans [2]): Active | Activity (Candida albicans [3]): 11% | Activity (Nakaseomyces glabratus [4]): 12.2% | Activity (Nakaseomyces glabratus [5]): 29.4% | Activity (Candida albicans [6]): 97.5%

CC[C@H](C)[C@H](NC(=O)CN)C(=O)N[C@H](C(=O)N[C@@H](CC(N)=O)C(=O)N[C@H](C(=O)N[C@@H](CC(C)C)C(=O)N[C@@H](CCC(N)=O)C(=O)N[C@@H](CCCCN)C(=O)N[C@@H](Cc1ccc(O)cc1)C(=O)N[C@@H](Cc1ccc(O)cc1)C(=O)N[C@@H](CS)C(=O)N[C@@H](CCCNC(=N)N)C(=O)N[C@H](C(=O)N[C@@H](CCCNC(=N)N)C(=O)NCC(=O)NCC(=O)N[C@@H](CCCNC(=N)N)C(=O)N[C@@H](CS)C(=O)N[C@@H](C)C(=O)N[C@H](C(=O)N[C@@H](CC(C)C)C(=O)N[C@@H](CO)C(=O)N[C@@H](CS)C(=O)N[C@@H](CC(C)C)C(=O)N1CCC[C@H]1C(=O)N[C@@H](CCCCN)C(=O)N[C@@H](CCC(=O)O)C(=O)N[C@@H](CCC(=O)O)C(=O)N[C@@H](CCC(N)=O)C(=O)N[C@H](C(=O)NCC(=O)N[C@@H](CCCCN)C(=O)N[C@@H](CS)C(=O)N[C@@H](CO)C(=O)N[C@H](C(=O)N[C@@H](CCCNC(=N)N)C(=O)NCC(=O)N[C@@H](CCCNC(=N)N)C(=O)N[C@@H](CCCCN)C(=O)N[C@@H](CS)C(=O)N[C@@H](CS)C(=O)N[C@@H](CCCNC(=N)N)C(=O)N[C@@H](CCCNC(=N)N)C(=O)N[C@@H](CCCCN)C(=O)N[C@@H](CCCCN)C(=O)O)[C@@H](C)O)[C@@H](C)CC)C(C)C)C(C)C)[C@@H](C)O)[C@@H](C)CC
Activity (Candida albicans [7]): 63% | Activity (Candida albicans [8]): 98.2% | Activity (Candida albicans [9]): 18% | Activity (Candida albicans [10]): <10% | Activity (Nakaseomyces glabratus [11]): 11.5% | Activity (Nakaseomyces glabratus [12]): 53.2% | Activity (Candida albicans [13]): 98.2% | Activity (Candida albicans [14]): 36%

CC[C@H](C)[C@H](NC(=O)CN)C(=O)NCC(=O)N[C@@H](CC(=O)O)C(=O)N1CCC[C@H]1C(=O)N[C@H](C(=O)N[C@H](C(=O)N[C@@H](CS)C(=O)N[C@@H](CC(C)C)C(=O)N[C@@H](CCCCN)C(=O)N[C@@H](CO)C(=O)NCC(=O)N[C@@H](C)C(=O)N[C@H](C(=O)N[C@@H](CS)C(=O)N[C@@H](Cc1cnc[nH]1)C(=O)N1CCC[C@H]1C(=O)N[C@H](C(=O)N[C@@H](Cc1ccccc1)C(=O)N[C@@H](CS)C(=O)N1CCC[C@H]1C(=O)N[C@@H](CCCNC(=N)N)C(=O)N[C@@H](CCCNC(=N)N)C(=O)N[C@@H](Cc1ccc(O)cc1)C(=O)N[C@@H](CCCCN)C(=O)N[C@@H](CCC(N)=O)C(=O)N[C@H](C(=O)NCC(=O)N[C@H](C(=O)N[C@@H](CS)C(=O)NCC(=O)N[C@@H](CC(C)C)C(=O)N1CCC[C@H]1C(=O)NCC(=O)N[C@H](C(=O)N[C@@H](CCCCN)C(=O)N[C@@H](CS)C(=O)N[C@@H](CS)C(=O)N[C@@H](CCCCN)C(=O)N[C@@H](CCCCN)C(=O)N1CCC[C@H]1C(=O)O)[C@@H](C)O)[C@@H](C)O)[C@@H](C)CC)C(C)C)[C@@H](C)CC)[C@@H](C)O)C(C)C
Activity (Candida albicans [15]): 95% | Activity (Candida albicans [16]): 54% | Activity (Candida albicans [17]): 29% | Activity (Candida albicans [18]): 24% | Activity (Candida albicans [19]): 69% | Activity (Candida albicans [20]): 58.4% | Activity (Candida albicans [21]): 86% | Activity (Candida albicans [22]): 97.6% | Activity (Candida albicans [23]): 24% | Activity (Candida albicans [24]): 18% | Activity (Candida albicans [25]): 15% | Activity (Nakaseomyces glabratus [26]): 20.2% | Activity (Nakaseomyces glabratus [27]): 89.6% | Activity (Candida albicans [28]): 95%

CC[C@H](C)[C@H](NC(=O)CN)C(=O)NCC(=O)N[C@@H](CC(=O)O)C(=O)N1CCC[C@H]1C(=O)N[C@H](C(=O)N[C@H](C(=O)N[C@@H](CS)C(=O)N[C@@H](CC(C)C)C(=O)N[C@@H](CCCCN)C(=O)N[C@@H](CO)C(=O)NCC(=O)N[C@@H](C)C(=O)N[C@H](C(=O)N[C@@H](CS)C(=O)N[C@@H](Cc1cnc[nH]1)C(=O)N1CCC[C@H]1C(=O)N[C@H](C(=O)N[C@@H](Cc1ccccc1)C(=O)N[C@@H](CS)C(=O)N1CCC[C@H]1C(=O)N[C@@H](CCCNC(=N)N)C(=O)N[C@@H](CCCNC(=N)N)C(=O)N[C@@H](Cc1ccc(O)cc1)C(=O)N[C@@H](CCCCN)C(=O)N[C@@H](CCC(N)=O)C(=O)N[C@H](C(=O)NCC(=O)N[C@H](C(=O)N[C@@H](CS)C(=O)NCC(=O)N[C@@H](CC(C)C)C(=O)N1CCC[C@H]1C(=O)NCC(=O)N[C@H](C(=O)N[C@@H](CCCCN)C(=O)N[C@@H](CS)C(=O)N[C@@H](CS)C(=O)N[C@@H](CCCCN)C(=O)N[C@@H](CCCCN)C(=O)N1CCC[C@H]1C(=O)O)[C@H](C)O)[C@H](C)O)[C@@H](C)CC)C(C)C)[C@@H](C)CC)[C@H](C)O)C(C)C
Activity (Candida albicans [29]): Active | Activity (Candida albicans [30]): 10.3%
